Reference: ChEMBL document CHEMBL1142350, “From rigid cyclic templates to conformationally stabilized acyclic scaffolds. Part I: the discovery of CCR3 antagonist development candidate BMS-639623 with picomolar inhibition potency against eosinophil chemotaxis” (Bioorg Med Chem Lett, 2008)

Tests used:
[1] = biological target: T1, C-C chemokine receptor type 3 (Homo sapiens, UniProt P51677); assay: Displacement of [125I]eotaxin from human CCR3 receptor expressed in CHO cells; assay type: cell-based
T1 sequence (P51677 whole entry): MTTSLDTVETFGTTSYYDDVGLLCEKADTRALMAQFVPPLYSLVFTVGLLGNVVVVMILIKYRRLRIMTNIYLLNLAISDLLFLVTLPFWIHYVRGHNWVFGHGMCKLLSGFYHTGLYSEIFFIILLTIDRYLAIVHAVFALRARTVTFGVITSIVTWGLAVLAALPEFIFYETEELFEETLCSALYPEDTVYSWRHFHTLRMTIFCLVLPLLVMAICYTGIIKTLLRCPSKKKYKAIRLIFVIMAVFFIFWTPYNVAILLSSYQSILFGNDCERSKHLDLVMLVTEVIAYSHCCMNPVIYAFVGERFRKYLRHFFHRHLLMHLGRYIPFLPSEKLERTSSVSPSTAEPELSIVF

[2] = Metabolic stability assessed as clearance in human liver microsomes; assay type: ADME, Microsome
Cytochrome P450 2D6 = Cytochrome P450 2D6 (Homo sapiens, UniProt P10635)
Sequence of Cytochrome P450 2D6 (P10635 whole entry): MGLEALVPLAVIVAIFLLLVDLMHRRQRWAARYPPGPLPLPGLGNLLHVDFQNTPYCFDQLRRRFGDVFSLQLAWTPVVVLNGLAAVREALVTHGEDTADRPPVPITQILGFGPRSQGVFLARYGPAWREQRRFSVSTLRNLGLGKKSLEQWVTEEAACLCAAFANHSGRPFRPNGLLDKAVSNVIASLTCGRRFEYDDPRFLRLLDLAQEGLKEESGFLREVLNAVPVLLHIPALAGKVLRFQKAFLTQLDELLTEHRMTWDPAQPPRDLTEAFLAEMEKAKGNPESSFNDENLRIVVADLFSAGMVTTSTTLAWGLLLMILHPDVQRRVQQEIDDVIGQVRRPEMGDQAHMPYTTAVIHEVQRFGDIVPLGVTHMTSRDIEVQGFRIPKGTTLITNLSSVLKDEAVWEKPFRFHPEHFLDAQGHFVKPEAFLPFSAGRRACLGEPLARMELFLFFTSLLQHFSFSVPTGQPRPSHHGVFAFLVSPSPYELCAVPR

[3] = Bioavailability in mouse at 10 mg/kg, po; assay type: ADME, organism-based; details: in vivo
[4] = Cmax in mouse at 10 mg/kg, po; assay type: ADME, organism-based; parameters: dose 10 mg/kg, route oral; details: in vivo
[5] = AUC in mouse at 10 mg/kg, po; assay type: ADME, organism-based; parameters: dose 10 mg/kg, route oral; details: plasma
[6] = Bioavailability in rat at 50 mg/kg, po; assay type: ADME, organism-based; details: in vivo
[7] = Cmax in rat at 50 mg/kg, po; assay type: ADME, organism-based; parameters: dose 50 mg/kg, route oral; details: in vivo
[8] = AUC in rat at 50 mg/kg, po; assay type: ADME, organism-based; parameters: dose 50 mg/kg, route oral; details: plasma
[9] = Bioavailability in dog at 10 mg/kg, po; assay type: ADME, organism-based, Canis lupus familiaris; details: in vivo
[10] = Cmax in dog at 10 mg/kg, po; assay type: ADME, organism-based, Canis lupus familiaris; parameters: dose 10 mg/kg, route oral; details: in vivo
[11] = AUC in dog at 10 mg/kg, po; assay type: ADME, organism-based, Canis lupus familiaris; parameters: dose 10 mg/kg, route oral; details: plasma
[12] = Bioavailability in chimpanzee at 2 mg/kg, po; assay type: ADME, organism-based, Pan troglodytes; details: in vivo
[13] = Cmax in chimpanzee at 2 mg/kg, po; assay type: ADME, organism-based, Pan troglodytes; parameters: dose 2 mg/kg, route oral; details: in vivo
[14] = AUC in chimpanzee at 2 mg/kg, po; assay type: ADME, organism-based, Pan troglodytes; parameters: dose 2 mg/kg, route oral; details: plasma
[15] = biological target: T1, C-C chemokine receptor type 3; assay: Antagonist activity at human CCR3 receptor in human eosinophil assessed as inhibition of eotaxin-stimulated intracellular calcium flux; assay type: functional, cell-based
[16] = Bioavailability in cynomolgus monkey at 10 mg/kg, po; assay type: ADME, organism-based, Macaca fascicularis; details: in vivo
[17] = Cmax in cynomolgus monkey at 10 mg/kg, po; assay type: ADME, organism-based, Macaca fascicularis; parameters: dose 10 mg/kg, route oral; details: in vivo
[18] = AUC in cynomolgus monkey at 10 mg/kg, po; assay type: ADME, organism-based, Macaca fascicularis; parameters: dose 10 mg/kg, route oral; details: plasma
Cynomolgus monkey = assay: Reduction of eosinophilia in Ascaris suum-challenged cynomolgus monkey at 5 mg/kg, po bid 2 hrs administered before pathogen challenge after 10 hrs; assay type: functional, Macaca fascicularis; parameters: scale not given: the % may be the effect or the level left
Method in brief: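 Cross-over design in five cynomolgus monkeys given vehicle or compound orally at 5 mg/kg b.i.d., 2 h before and 10 h after Ascaris suum aerosol challenge. Bronchoalveolar lavage was done 24 h after challenge and eosinophils were counted. Trough plasma levels were measured.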

[19] = biological target: T2, C-C chemokine receptor type 3 (Homo sapiens) (UniProt P51677); assay: Displacement of [125I]eotaxin from human CCR3 receptor expressed in CHO cells at 0.3 uM; assay type: cell-based
T2 sequence (whole entry): T1 sequence (P51677 whole entry)

| SMILES | IC50 [1] [nM] | IC50 (Cytochrome P450 2D6) [nM] | also measured |
| --- | --- | --- | --- |
| C[C@H](CCN1CCC[C@@H](Cc2ccc(F)cc2)C1)NC(=O)Nc1cc(-c2nnnn2C)cc(C(C)(C)O)c1 | 0.7 | – | CLhep predicted [2]: 12 mL/min/kg |
| C[C@H](CCN1CCC[C@@H](Cc2ccc(F)cc2)C1)NC(=O)Nc1cc(-n2cccn2)cc(-n2cccn2)c1 | 1.7 | 3000 | – |
| CCc1cc(NC(=O)NCCCN2CCC[C@@H](Cc3ccc(F)cc3)C2)cc(-c2nnnn2C)c1 | 1 | – | – |
| O=C(NCCCN1CCC[C@@H](Cc2ccc(F)cc2)C1)Nc1cc(-n2cccn2)cc(-n2cccn2)c1 | 1.6 | 2800 | – |
| CCc1cc(NC(=O)N[C@H](C)[C@H](CN2CCC[C@@H](Cc3ccc(F)cc3)C2)N(C)C)cc(-c2nnnn2C)c1 | 0.5 | – | – |
| CC(C)c1cc(NC(=O)NCCCN2CCC[C@@H](Cc3ccc(F)cc3)C2)cc(-c2nnnn2C)c1 | 2.6 | – | – |
| CC(=O)c1cc(NC(=O)N[C@H](C)CCN2CCC[C@@H](Cc3ccc(F)cc3)C2)cc(-c2nnnn2C)c1 | 1.5 | – | – |
| C[C@H](CCN1CCC[C@@H](Cc2ccc(F)cc2)C1)NC(=O)Nc1cc(-n2ccnn2)cc(-n2ccnn2)c1 | 2 | – | – |
| CCC[C@H](CCN1CCC[C@@H](Cc2ccc(F)cc2)C1)NC(=O)Nc1cc(-c2nnnn2C)cc(C(C)(C)O)c1 | 1.5 | 1000 | CLhep predicted [2]: 17 mL/min/kg |
| C[C@H](CC(=O)N1CCC[C@@H](Cc2ccc(F)cc2)C1)NC(=O)Nc1cccc(-c2nnnn2C)c1 | 4.2 | 4400 | – |
| CC(=O)c1cc(NC(=O)N[C@H](C)CCN2CCC[C@@H](Cc3ccc(F)cc3)C2)cc(C(C)=O)c1 | 2.7 | – | – |
| C[C@H](CCN1CCC[C@@H](Cc2ccc(F)cc2)C1)NC(=O)Nc1cccc(-c2nnnn2C)c1 | 1.3 | – | – |
| C[C@@H](CCN1CCC[C@@H](Cc2ccc(F)cc2)C1)NC(=O)Nc1cccc(-c2nnnn2C)c1 | 4 | – | – |
| CC(C)c1cc(NC(=O)N[C@H](C)CCN2CCC[C@@H](Cc3ccc(F)cc3)C2)cc(-c2nnnn2C)c1 | 2.6 | – | – |
| CC[C@H](CCN1CCC[C@@H](Cc2ccc(F)cc2)C1)NC(=O)Nc1cc(-c2nnnn2C)cc(C(C)(C)O)c1 | 2.4 | 8200 | CLhep predicted [2]: 15 mL/min/kg |
| C[C@@H](NC(=O)Nc1cccc(-c2nnnn2C)c1)[C@@H](O)CN1CCC[C@@H](Cc2ccc(F)cc2)C1 | – | 2600 | bioavailability [3]: 57%; Cmax [4]: 1540 nM; AUC [5]: 3.15 µM·h; bioavailability [6]: 45%; Cmax [7]: 3170 nM; AUC [8]: 21.3 µM·h; bioavailability [9]: 17%; Cmax [10]: 926 nM; AUC [11]: 2.74 µM·h; bioavailability [12]: 16%; Cmax [13]: 173 nM; AUC [14]: 0.639 µM·h; IC50 [15]: 0.87 nM; bioavailability [16]: 19%; Cmax [17]: 561 nM; AUC [18]: 1.05 µM·h; Activity (Cynomolgus monkey): 82% |
| CCc1cc(NC(=O)N[C@H](C)CCN2CCC[C@@H](Cc3ccc(F)cc3)C2)cc(-c2nnnn2C)c1 | 2 | – | – |
| Cc1cc(NC(=O)N[C@H](C)CCN2CCC[C@@H](Cc3ccc(F)cc3)C2)cc(-c2nnnn2C)c1 | 1.2 | – | – |
| C[C@@H](CC(=O)N1CCC[C@@H](Cc2ccc(F)cc2)C1)NC(=O)Nc1cccc(-c2nnnn2C)c1 | – | > 100000 | Activity [19]: 37% |
| CC(=O)c1cc(NC(=O)N[C@@H](C)CCN2CCC[C@@H](Cc3ccc(F)cc3)C2)cc(C(C)=O)c1 | 5.8 | – | – |
| C[C@H](CCN1CCC[C@@H](Cc2ccc(F)cc2)C1)NC(=O)Nc1cc(Br)cc(-c2nnnn2C)c1 | 1.7 | – | – |
